Measurements: article PMC8892665 (ACS Omega, 2022)
Where “and” joins values, the source holds several entries; their conditions need not be identical. Equal entries are not always repeated.

How the values were obtained:
[1] = DPPH free radical scavenging; settings: for DPPH radical scavenging IC50: concentrations 100, 50, 25, 10 μg/mL, graphical method; for DPPH radical scavenging % inhibition: at 100 μg/mL
In short: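 DPPH (3.92 mg per 100 mL of 82% methanol) was combined with test compound at final 100, 50, 25 or 10 μg/mL and incubated 1 h at 25 °C in the dark. Absorbance at 517 nm. Scavenging % = […]. Triplicate, ascorbic acid positive control, IC50 obtained graphically.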

[2] = biological target: calf intestinal alkaline phosphatase (CIAP) (Bos taurus, UniProt P19111); assay: Calf intestinal alkaline phosphatase inhibition assay; type: biochemical
Sequence of calf intestinal alkaline phosphatase (CIAP) (P19111 20-533): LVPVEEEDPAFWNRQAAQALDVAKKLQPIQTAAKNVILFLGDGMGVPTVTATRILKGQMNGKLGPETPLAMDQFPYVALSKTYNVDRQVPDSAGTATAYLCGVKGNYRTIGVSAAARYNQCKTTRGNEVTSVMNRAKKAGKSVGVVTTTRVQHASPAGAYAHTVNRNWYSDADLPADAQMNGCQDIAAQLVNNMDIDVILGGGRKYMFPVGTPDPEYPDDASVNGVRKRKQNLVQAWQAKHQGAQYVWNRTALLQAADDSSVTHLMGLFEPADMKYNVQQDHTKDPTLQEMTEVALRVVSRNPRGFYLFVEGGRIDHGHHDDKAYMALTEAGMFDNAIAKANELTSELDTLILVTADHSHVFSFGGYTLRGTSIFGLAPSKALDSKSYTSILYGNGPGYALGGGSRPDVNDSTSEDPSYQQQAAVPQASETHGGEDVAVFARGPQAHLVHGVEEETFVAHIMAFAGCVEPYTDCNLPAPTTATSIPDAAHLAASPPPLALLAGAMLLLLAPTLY

Row | Compound | DPPH radical scavenging IC50 [1] | alkaline phosphatase inhibitory activity (in words) [2] | DPPH radical scavenging % inhibition [1]
1 | O=C1NC2=C(C(=O)N(c3ccc(F)cc3)C2)C(c2ccc(O)cc2)N1 (stereo not shown) [3f, 6-(4-Fluorophenyl)-4-(4-hydroxyphenyl)-3,4,6,7-tetrahydro-1H-pyrrolo[3,4-d]pyrimidine-2,5-dione] | 2.86 µg/mL |  | 
2 | 6-(4-Hydroxyphenyl)-6-(2-nitrophenyl)-3,4,6,7-tetrahydro-1H-pyrrolo[3,4-d]pyrimidine-2,5-dione [3h] | 2.61 µg/mL | moderate activity | about 60%
3 | O=C1NC2=C(C(=O)N(Cc3ccc(F)cc3)C2)C(c2ccccc2O)N1 (stereo not shown) [4d, 6-(4-Fluorobenzyl)-4-(2-hydroxyphenyl)-3,4,6,7-tetrahydro-1H-pyrrolo[3,4-d]pyrimidine-2,5-dione] |  |  | less than 50%
4 | 4-(4-Hydroxyphenyl)-6-(3-methoxyphenyl)-3,4,6,7-tetrahydro-1H-pyrrolo[3,4-d]pyrimidine-2,5-dione [3i] |  | no inhibition | less than 50%
5 | O=C1NC2=C(C(=O)N(c3ccc(Cl)cc3)C2)C(c2ccccc2O)N1 (stereo not shown) [4e, 6-(4-Chlorophenyl)-4-(2-hydroxyphenyl)-3,4,6,7-tetrahydro-1H-pyrrolo[3,4-d]pyrimidine-2,5-dione] |  |  | 60%
6 | CCCCCCCCN1CC2=C(C1=O)C(c1ccc(O)cc1)NC(=O)N2 (stereo not shown) [3b, 4-(4-Hydroxyphenyl)-6-octyl-3,4,6,7-tetrahydro-1H-pyrrolo[3,4-d]pyrimidine-2,5-dione] | 2.6 µg/mL |  | 
7 | O=C1O[C@H]([C@@H](O)CO)C(O)=C1O [ascorbic acid, reference compound] | 0.25 µg/mL |  | 97%
8 | O=C1NC2=C(C(=O)N(Cc3ccc(F)cc3)C2)C(c2ccc(O)cc2)N1 (stereo not shown) [3d, 6-(4-Fluorobenzyl)-4-(4-hydroxyphenyl)-3,4,6,7-tetrahydro-1H-pyrrolo[3,4-d]pyrimidine-2,5-dione] |  |  | less than 50%
9 | O=C1NC2=C(C(=O)N(Cc3ccccc3)C2)C(c2ccccc2O)N1 (stereo not shown) [4a, 6-Benzyl-4-(2-hydroxyphenyl)-3,4,6,7-tetrahydro-1H-pyrrolo[3,4-d]pyrimidine-2,5-dione] |  |  | less than 50%
10 | 4-(4-Hydroxyphenyl)-6-(2-methoxyphenyl)-3,4,6,7-tetrahydro-1H-pyrrolo[3,4-d]pyrimidine-2,5-dione [3k] |  | low activities | less than 50%
11 | COc1ccc(N2CC3=C(C2=O)C(c2ccc(O)cc2)NC(=O)N3)cc1 (stereo not shown) [3j, 4-(4-Hydroxyphenyl)-6-(4-methoxyphenyl)-3,4,6,7-tetrahydro-1H-pyrrolo[3,4-d]pyrimidine-2,5-dione] | 2.48 µg/mL |  | 
12 | O=C1NC2=C(C(=O)N(Cc3ccccc3)C2)C(c2ccc(O)cc2)N1 (stereo not shown) [3a, 6-Benzyl-4-(4-hydroxyphenyl)-3,4,6,7-tetrahydro-1H-pyrrolo[3,4-d]pyrimidine-2,5-dione] | 2.61 µg/mL | no inhibition | about 60%
13 | O=C1NC2=C(C(=O)N(c3nc4ccccc4[nH]3)C2)C(c2ccc(O)cc2)N1 (stereo not shown) [3g, 6-(1H-Benzo[d]imidazol-2-yl)-4-(4-hydroxyphenyl)-3,4,6,7-tetrahydro-1H-pyrrolo[3,4-d]pyrimidine-2,5-dione] | 1.85 µg/mL |  | 
14 | O=C1NC2=C(C(=O)N(Cc3ccc(Cl)cc3)C2)C(c2ccc(O)cc2)N1 (stereo not shown) [3c, 6-(4-Chlorobenzyl)-4-(4-hydroxyphenyl)-3,4,6,7-tetrahydro-1H-pyrrolo[3,4-d]pyrimidine-2,5-dione] |  | low activities | less than 50%

Now from value to compound, other results behind:

Row | DPPH radical scavenging IC50 [1] | alkaline phosphatase inhibitory activity (in words) [2] | Compound | DPPH radical scavenging % inhibition [1]
15 |  | good activity | 4-(2-Hydroxyphenyl)-6-(2-methoxyphenyl)-3,4,6,7-tetrahydro-1H-pyrrolo[3,4-d]pyrimidine-2,5-dione [4i] | less than 50%
16 |  | no inhibition | 4-(2-Hydroxyphenyl)-6-(3-methoxyphenyl)-3,4,6,7-tetrahydro-1H-pyrrolo[3,4-d]pyrimidine-2,5-dione [4k] | less than 50%
17 | 2.45 µg/mL | low activities | COc1ccc(N2CC3=C(C2=O)C(c2ccccc2O)NC(=O)N3)cc1 (stereo not shown) [4j, 4-(2-Hydroxyphenyl)-6-(4-methoxyphenyl)-3,4,6,7-tetrahydro-1H-pyrrolo[3,4-d]pyrimidine-2,5-dione] | 
18 | 0.48 µg/mL | low activities | O=C1NC2=C(C(=O)N(c3ccc(F)cc3)C2)C(c2ccccc2O)N1 (stereo not shown) [4f, 6-(4-Fluorophenyl)-4-(2-hydroxyphenyl)-3,4,6,7-tetrahydro-1H-pyrrolo[3,4-d]pyrimidine-2,5-dione] | highest percent of inhibition
19 |  | no inhibition | O=C1NC2=C(C(=O)N(Cc3ccc(Cl)cc3)C2)C(c2ccccc2O)N1 (stereo not shown) [4c, 6-(4-Chlorobenzyl)-4-(2-hydroxyphenyl)-3,4,6,7-tetrahydro-1H-pyrrolo[3,4-d]pyrimidine-2,5-dione] | less than 50%
20 | 1.72 µg/mL | moderate activity | 4-(2-Hydroxyphenyl)-6-(2-nitrophenyl)-3,4,6,7-tetrahydro-1H-pyrrolo[3,4-d]pyrimidine-2,5-dione [4h] | approximately 70%
21 | 2.731 µg/mL and 2.73 µg/mL |  | CCCCCCCCN1CC2=C(C1=O)C(c1ccccc1O)NC(=O)N2 (stereo not shown) [4b, 4-(2-Hydroxyphenyl)-6-octyl-3,4,6,7-tetrahydro-1H-pyrrolo[3,4-d]pyrimidine-2,5-dione] | 
22 | 0.75 µg/mL | no inhibition | O=C1NC2=C(C(=O)N(c3nc4ccccc4[nH]3)C2)C(c2ccccc2O)N1 (stereo not shown) [4g, 6-(1H-Benzo[d]imidazol-2-yl)-4-(2-hydroxyphenyl)-3,4,6,7-tetrahydro-1H-pyrrolo[3,4-d]pyrimidine-2,5-dione] | 80% and 70–80%
